Source: ChEMBL document CHEMBL1149269, “Novel 2-(substituted phenyl)benzimidazole derivatives with potent activity against IgE, cytokines, and CD23 for the treatment of allergy and asthma” (J Med Chem, 2004)
pIC50: −log10 of the molar value. The source made the active and inactive calls. No cut-off for these calls is given here.

Assays:
[1] = system: Mus musculus; test: Oral bioavailability in mouse at 40 mg/kg, po relative to AVP-13358; type: ADME, organism-based; conditions: in vivo
[2] = Ex vivo inhibition of IgE production in spleen cells from antigen sensitized BALB/c mouse; type: functional, cell-based
How it was run: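 BALB/c mice immunized with DNP-KLH plus alum; spleens taken 2 weeks later and cultured with antigen, with or without drug. Antigen-specific IgE in supernatants quantified by ELISA against a standard curve of DNP-specific mouse monoclonal antibody.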

[3] = system: B-cell; test: Inhibition of IgE production in B lymphocytes from BALB/c mouse; type: functional, cell-based
How it was run: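 B cells isolated from spleens of naive BALB/c mice, cultured 5 days with IL-4 (10 ng/mL) and anti-mouse CD40 antibody (100 ng/mL), with or without drug. IgE in supernatants quantified by ELISA against a standard curve of DNP-specific mouse monoclonal antibody.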

[4] = system: Mus musculus; test: Protection against allergic response in ovalbumin sensitized BALB/c mouse assessed as inhibition of airway hyper-responsiveness at 5 mg/kg, po twice daily; type: functional, organism-based; parameters: dose 5 mg/kg
How it was run: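 Female BALB/c mice sensitized i.p. with 10 µg OVA in 4 mg alum. At 2 weeks, OVA aerosol (2% in PBS) 20 min on 2 consecutive days with oral dosing twice daily for 3 days. 2 weeks later, OVA aerosol on 4 consecutive days with the same dosing. PBS-nebulized controls. Airway response to rising methacholine measured by whole-body plethysmography 1 day later.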

[5] = system: T-cell; test: Inhibition of IL4 production in conA and anti-CD3 antibody sensitized BALB/c mouse spleen T lymphocytes; type: functional, tissue-based
[6] = system: T-cell; test: Inhibition of IL5 production in conA and anti-CD3 antibody sensitized BALB/c mouse spleen T lymphocytes; type: functional, tissue-based
[7] = system: T-cell; test: Inhibition of IL13 production in conA and anti-CD3 antibody sensitized BALB/c mouse spleen T lymphocytes; type: functional, tissue-based
[8] = system: T-cell; test: Inhibition of IFN-gamma production in conA and anti-CD3 antibody sensitized BALB/c mouse spleen T lymphocytes; type: functional, tissue-based
[9] = Suppression of CD23 expression in IL4 and anti-CD40 antibody sensitized mouse splenocytes; conditions: Splenocyte
[10] = Suppression of IL4 receptor alpha expression in IL4 and anti-CD40 antibody sensitized mouse splenocytes; conditions: Splenocyte
[11] = Suppression of CD23 expression in IL4 and anti-CD40 antibody sensitized CD14-positive human peripheral blood lymphocytes; conditions: Lymphocyte

| SMILES | Relative Bioavailability [1] | pIC50 [3] | pIC50 [2] | other results |
| --- | --- | --- | --- | --- |
| O=C(Nc1ccccn1)c1ccc2[nH]c(-c3ccc(NC(=O)C45C[C@@H]6C[C@H](C4)[C@@H](O)[C@@H](C6)C5)cc3)nc2c1 | < 0.1 | 8.10 | 9.00 | – |
| O=C(Nc1ccccn1)c1ccc2[nH]c(-c3ccc(NC(=O)C45CC6CC(C4)C(=O)C(C6)C5)cc3)nc2c1 | 0.5 | 7.40 | 8.00 | – |
| O=C(Nc1ccccn1)c1ccc2[nH]c(-c3ccc(NC(=O)C45C[C@@H]6C[C@H](C4)[C@H](O)[C@@H](C6)C5)cc3)nc2c1 | < 0.1 | 7.82 | 9.00 | – |
| CC(=O)OC12CC3CC(C1)CC(C(=O)Nc1ccc(-c4nc5cc(C(=O)Nc6ccccn6)ccc5[nH]4)cc1)(C3)C2 | 0.35 | 8.30 | 9.00 | – |

The next lines start with results.

| Relative Bioavailability [1] | pIC50 [3] | SMILES | pIC50 [2] | other results |
| --- | --- | --- | --- | --- |
| < 0.1 | 8.70 | O=C(Nc1ccc(-c2nc3cc(C(=O)NC45CC6CC(CC(C6)C4)C5)ccc3[nH]2)cc1)c1ccc(Cl)c(Cl)c1 | 9.40 | – |
| < 0.1 | 7.05 | CC(=O)Nc1ccc(-c2nc3cc(C(=O)NC45CC6CC(CC(C6)C4)C5)ccc3[nH]2)cc1 | 7.60 | – |
| – | 8.10 | O=C(Nc1ccccn1)c1ccc2[nH]c(-c3ccc(NC(=O)C45CC6CC(CC(C6)C4)C5)cc3)nc2c1 | 8.52 | Activity [4]: Active; pIC50 [5]: 7.52; pIC50 [6]: 7.52; pIC50 [7]: 7.52; Activity [8]: Active; pIC50 [9]: 7.40; pIC50 [10]: 7.00; pIC50 [11]: 7.70 |
| < 0.1 | 8.70 | O=C(NC12CC3CC(CC(C3)C1)C2)c1ccc2[nH]c(-c3ccc(NC(=O)C45CC6CC(CC(C6)C4)C5)cc3)nc2c1 | 9.00 | – |
| < 0.1 | 8.15 | O=C(NC1CCCCC1)c1ccc2[nH]c(-c3ccc(NC(=O)C45CC6CC(CC(C6)C4)C5)cc3)nc2c1 | 8.70 | – |
